This is an account of results in PMC2736347 (The Journal of organic chemistry, 2009).

In brackets after ≈: the same amount, converted by molar mass. Entries after “also recorded” stand apart in the source; their conditions may differ. Like-named read-outs stand apart in the source and are kept apart here.

The target in series [1] is T1, SIRT2 (Homo sapiens, UniProt Q8IXJ6).
T1 sequence (Q8IXJ6 1-389): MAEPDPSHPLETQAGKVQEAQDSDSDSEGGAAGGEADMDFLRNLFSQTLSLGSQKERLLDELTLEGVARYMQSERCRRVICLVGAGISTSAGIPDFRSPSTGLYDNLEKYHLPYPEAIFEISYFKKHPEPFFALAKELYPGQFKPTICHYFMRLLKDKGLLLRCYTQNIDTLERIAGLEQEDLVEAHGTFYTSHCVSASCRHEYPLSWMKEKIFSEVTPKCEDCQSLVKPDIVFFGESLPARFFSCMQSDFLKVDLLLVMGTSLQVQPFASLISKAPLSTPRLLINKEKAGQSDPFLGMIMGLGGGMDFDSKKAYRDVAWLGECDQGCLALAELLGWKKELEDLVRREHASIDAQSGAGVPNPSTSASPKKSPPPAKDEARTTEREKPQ
Briefly: Initial SIRT2 inhibitory assay. It is filed as biochemical. Summed up: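 Reactions contained 50 µM fluor de Lys substrate, 270 nM SIRT2 and 1 mM NAD, with or without test compound, in Buffer A (25 mM Tris-HCl pH 8.0, 137 mM NaCl, 2.7 mM KCl, 1 mM MgCl2). Blanks lacked NAD. After 2 h at 37°, reactions were stopped with 2.7 mg/mL trypsin in Buffer A and developed for 20 min. Fluorescence was read at ex 360/em 460 nm.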

The test system of the next series is sodium channels. Briefly: Sodium channel blocking assay in neuro-2a cells. The class given is cell-based, mouse.
Series [2] deals with NCI-H460 lung tumor cells. Briefly: Cytotoxicity assay. The class given is cell-based. As to conditions: human lung H-460. Summed up:
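NCI-H460 cells were seeded at 6000 cells/well in 96-well plates and dosed 24 h later. The test compound was dissolved in DMSO and diluted into medium without fetal bovine serum, with DMSO below 0.5% final. Viability was read by MTT reduction.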

In the next series the target is T2, SIRT1 (Homo sapiens, UniProt Q96EB6).
T2 sequence (Q96EB6 1-747): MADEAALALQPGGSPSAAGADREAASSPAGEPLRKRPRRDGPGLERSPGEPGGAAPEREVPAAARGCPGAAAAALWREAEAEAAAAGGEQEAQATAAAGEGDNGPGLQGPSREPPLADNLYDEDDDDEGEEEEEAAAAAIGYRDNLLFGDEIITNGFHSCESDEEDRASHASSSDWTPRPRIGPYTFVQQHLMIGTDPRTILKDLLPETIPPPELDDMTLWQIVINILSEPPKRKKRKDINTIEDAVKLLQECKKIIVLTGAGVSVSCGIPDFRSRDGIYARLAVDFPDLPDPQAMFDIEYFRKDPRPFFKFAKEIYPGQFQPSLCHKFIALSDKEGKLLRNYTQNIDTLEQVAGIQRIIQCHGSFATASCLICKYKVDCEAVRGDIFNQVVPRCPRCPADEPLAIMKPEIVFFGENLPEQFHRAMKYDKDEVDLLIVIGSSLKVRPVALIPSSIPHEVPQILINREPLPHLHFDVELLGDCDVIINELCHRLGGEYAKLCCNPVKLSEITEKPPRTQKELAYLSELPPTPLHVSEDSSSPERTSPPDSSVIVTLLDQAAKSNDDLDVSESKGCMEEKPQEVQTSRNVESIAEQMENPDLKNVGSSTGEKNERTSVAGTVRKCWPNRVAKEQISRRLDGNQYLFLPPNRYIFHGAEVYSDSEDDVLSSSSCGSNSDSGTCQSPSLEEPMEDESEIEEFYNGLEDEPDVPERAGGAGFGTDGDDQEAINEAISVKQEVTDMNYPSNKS
Briefly: Secondary SIRT1 inhibitory assay. It is filed as biochemical. The following applies: read-out: SIRT1 IC50 ± SE; second assay system.

Series [3] concerns the target T1, SIRT2. Briefly: Secondary SIRT2 inhibitory assay. It is filed as biochemical. The following applies: second assay system; for IC50: read-out: SIRT2 IC50 ± SE.
Series [4] addresses T1, SIRT2. As to conditions: read-out: IC50 (SIRT2), reported; cited from earlier work.
The next series concerns Candida albicans. As to conditions: 100 µg/disk; cited from earlier work.
The subject of a further series is Artemia salina. The following applies: cited from earlier work.
A further series concerns Biomphalaria glabrata. As to conditions: cited from earlier work.

As for `CCCCCCCCCCCC(O)(CO)CCCC(=O)O` (stereo not shown) [Compound 2, Tanikolide seco acid], the SIRT2 inhibitory activity result at SIRT2 [1] (highest concentration tested 50 µM) was “inactive”. For the same molecule, the “sodium channel blocking activity” value with sodium channels (highest concentration tested 10 µM) is “inactive”. In series [2] (at 9.9 µM), the “cytotoxicity to H-460 cell line” value is listed as “moderately toxic; also recorded: moderate cytotoxicity”.
As to (5S, 5’S)-tanikolide dimer [ent-5], the IC50 at SIRT1 came to 34.5 ± 3.5 µM; at SIRT2 [3], 3.1 ± 0.3 µM. Besides, on SIRT2 [3], the “fold more potent to the SIRT2 isoform than to SIRT1” value is recorded as “approximately 10 fold”.
For (5R, 5’S)-tanikolide dimer [Compound 4] the same measures were 28.8 ± 4.3 µM, 2.4 ± 0.2 µM and “approximately 10 fold”.
Consider (5R, 5’R)-tanikolide dimer [Compound 3], for which the IC50 was 0.176 µM at SIRT2 [1] (read-out: IC50 against SIRT2, initial assay format); 36.4 ± 8.1 µM at SIRT1; 3.3 ± 0.2 µM at SIRT2 [3] (listed as 5). Further, the “fold more potent to the SIRT2 isoform than to SIRT1” value on SIRT2 [3] is “approximately 10 fold”. Moreover, the “inhibition in sodium channel blocking assay” value in the series on sodium channels (at 5.2 µM) is given as 54%. Further, the “cytotoxicity to H-460 cell line” value in series [2] (at 10 µM) is “did not have any activity”.
Take `O=c1oc2ccccc2c2oc3cc(O)c(O)cc3c12` [8,9-dihydroxybenzo-[4,5]furo[3,2-c]chromen-6-one]: the IC50 on SIRT2 [4] was 45 µM.
Consider `CCCCCCCCCCC[C@]1(CO)CCCC(=O)O1` [Compound 1, Tanikolide], for which the diameter zone inhibition in the series with Candida albicans is given as 13 mm. Further, in the series with Artemia salina, the LC50 brine shrimp was 3.6 µg/mL (≈ 12.7 µM). The LC50 snail in the series on Biomphalaria glabrata is 9.0 µg/mL (≈ 31.6 µM).

One may read the IC50 as the concentration that inhibits the measured activity by half.
